# This is a sample that favours compounds with a hit; in the whole collection about 3.7% have one here.
# KCNK9 inh-1: KCNK9 potassium channel inhibitors, primary screen, HEK293 cells, thallium flux | AID 488922, 2010 | B-score at 10 µM | FluxOR thallium flux fluorescence; active compounds read low | 310,000 compounds, 1.2% hits;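 active = ratio B-score over 3 SD below the library mean, with starting fluorescence within 5 SD of its mean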;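 note: negative B-score means less thallium flux so channel inhibition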
# Target sequence (Q9NPC2 whole entry, looked up): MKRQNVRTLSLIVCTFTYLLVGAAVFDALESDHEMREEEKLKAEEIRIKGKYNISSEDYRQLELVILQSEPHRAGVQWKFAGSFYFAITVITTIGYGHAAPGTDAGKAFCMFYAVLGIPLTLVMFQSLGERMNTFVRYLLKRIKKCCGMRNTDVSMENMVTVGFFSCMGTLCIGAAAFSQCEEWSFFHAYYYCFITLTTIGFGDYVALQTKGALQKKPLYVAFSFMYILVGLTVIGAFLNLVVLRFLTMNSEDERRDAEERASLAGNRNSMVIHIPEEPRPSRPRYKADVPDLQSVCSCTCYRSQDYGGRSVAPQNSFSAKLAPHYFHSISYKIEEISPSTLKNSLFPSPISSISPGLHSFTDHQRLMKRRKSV
# Kir21 block: inhibitors of mouse Kir2.1 inward-rectifier potassium channel | Inward rectifier potassium channel 2 (Mus musculus), P35561 | HEK293-Kir2.1, FluxOR thallium flux fluorescence; active compounds read low | B-score at 10 µM | 310,000 compounds, 0.85% hits | AID 1672, 2009;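 active = fluorescence ratio B-score at or below minus 3 SD of library scores, with starting-brightness B-score within 2 SD, cut at about -4.2 in these data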;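 note: channel flux triggered by added potassium and thallium sulfate stimulus; B-score of peak minus minimum fluorescence over baseline after thallium stimulus; more negative B-score means stronger Kir2.1 block with less thallium influx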
# KCNQ1 pot: potentiators or activators of KCNQ1 channel, primary screen, cell-based, thallium flux, high-throughput; CHO-K1 KCNQ1, thallium flux FluxOR fluorescence; active compounds read high; 310,000 compounds, 0.35% hits; B-score at 10 µM; Potassium voltage-gated channel subfamily KQT member 1 (Homo sapiens), P51787;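 active = fluorescence ratio B-score, a plate-corrected score, at least three library SD, with initial intensity B-score within 5 SD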
#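 Doses: Single concentration per compound, DMSO matched to controls | Test system: KCNQ1-transfected CHO-K1 cells | Timing: 90 min dye loading and 20 min compound exposure, both at room temperature | Measured by: Kinetic FluxOR thallium fluorescence, 10-s 1-Hz baseline, 110-s post-stimulus read | Medium: Assay buffer with matched DMSO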
# KCNQ1 inh: inhibitors of human KCNQ1 channel, primary screen, cell-based, thallium flux, high-throughput; 310,000 compounds, 1.3% hits; CHO-K1 KCNQ1, FluxOR thallium flux fluorescence; active compounds read high; B-score at 10 µM; Potassium voltage-gated channel subfamily KQT member 1 (Homo sapiens), P51787;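 active = compounds whose thallium flux B-score, printed positive for inhibition, exceeds three library SD while starting fluorescence stays within three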;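 note: channel opened by potassium depolarization with thallium stimulus after 20 min compound exposure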
# hERG protect: hERG rescue from dofetilide block, primary screen, cell-based, CHO-hERG, FluxOR thallium flux, dofetilide IC70. dofetilide IC70 present. activation (rescue from dofetilide block), less the hit threshold, % at 10 µM. 310,000 compounds, 0.51% hits. AID 1511, 2009;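 active = activation above the mean of controls blocked by dofetilide plus 5 SD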;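 note: thallium influx through hERG after potassium depolarization seen as dye fluorescence rise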
# KCNK3 inh: human KCNK3 channel inhibitors, primary screen, CHO cells, FluxOR thallium flux, B-score; 340,000 compounds, 0.84% hits; Potassium channel subfamily K member 3 (Homo sapiens), O14649; B-score at 10 µM; AID 602410, 2012; FluxOR fluorescence; active compounds read low;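 active = B-score under library mean minus 4 SD, starting fluorescence ratio at most library mean plus 5 SD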;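 note: more negative B-score means stronger inhibition of thallium flux through KCNK3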
# hERG inh: hERG channel inhibition, counter-screen for Kir2.1 inhibitor project, cell-based, thallium flux; shares compounds with Kir21 block; hERG-expressing cells; inhibition, % at 10 µM; 320 compounds, 20% hits; AID 2236, 2010;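 note: host cells are CHO cells stably expressing hERG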
# KCNK9 inh-2: KCNK9 channel inhibition, selectivity assay for Kir2.1 inhibitor project, cell-based | 320 compounds, 5% hits | KCNK9-expressing cells, ion flux inhibition | inhibition, % at 10 µM | shares compounds with Kir21 block
# Kir2-1 patch inh: mouse Kir2.1 channel blockers, Kir2.1 inhibitor project, cell-based, secondary, automated electrophysiology | 320 compounds, 71% hits | shares compounds with Kir21 block | Kir2.1 cells, automated patch-clamp current inhibition | inhibition, % at 25 µM
# Numbers without * were called inactive; i = inactive; . = no result given. Unless noted, the rule behind the calls is not given here.
SMILES,KCNK9 inh-1,Kir21 block,KCNQ1 pot,KCNQ1 inh,hERG protect,KCNK3 inh,hERG inh,KCNK9 inh-2,Kir2-1 patch inh
C=CCn1c(NCc2c[nH]c3ccccc23)nc2ccccc21,i,-5.6*,i,i,-16,i,.,.,.
COCCNCC(O)CON=C1c2ccccc2-c2ccccc21 (centres undefined),i,-7*,i,i,-27,i,i,i,19%*
c1ccc(CCCCN2C(Nc3ccccc3)=NC[C@@H]2Cc2ccccc2)cc1,.,.,.,.,.,i,.,.,.
Cc1ccc(CNC(=O)CS(=O)(=O)Cc2nc(-c3ccc(C)cc3)oc2C)cc1,i,-0.27,i,i,-10,i,.,.,.
Cc1cc(SCC(=O)OCC(=O)N2CCCC2=O)c(C)cc1Br,i,6.5,i,i,-7,i,i,i,i
O=C(N[C@H](Cc1cc(=O)[nH]c2ccccc12)C(=O)O)c1ccc(Cl)cc1,i,-0.51,i,i,1,i,.,.,.
COc1ccc(C(=O)NCCc2cc3c(OC)ccc(OC)c3[nH]c2=O)cc1OC,i,0.01,i,i,-14,i,.,.,.
Clc1ccc(CNC2CCN(Cc3ccccc3)CC2)cc1,i,-13*,i,i,-4,i,58%*,i,55%*
CCOC(=O)N1CCN(C(=O)CCN2C(=O)/C(=C\c3ccccc3OC)SC2=S)CC1,i,-0.06,i,i,-10,i,.,.,.
CCn1c(=O)c2cc(C(=O)N(C)CC(OC)OC)sc2c2ccccc21,i,0.68,i,i,-8,i,.,.,.
Cc1ccc(C2C3=C(NCCN=C3c3ccccc3)C(=O)N2c2ccccc2)cc1 (centres undefined),i,-8.8*,i,i,-14,i,.,.,.
Clc1ccc(-c2cc(C3CCNCC3)[nH]n2)cc1,i,-8.9*,i,i,-11,i,i,i,i
O=C(COC(=O)C1CCN(c2ccc(C(F)(F)F)cn2)CC1)c1cccc(Br)c1,i,-0.16,i,i,-16,i,.,.,.
Cc1ccc(C)c(NC(=O)c2ccc3c(c2)N(Cc2ccc(F)cc2)C(=O)CS3=O)c1 (centres undefined),i,-0.55,i,i,-10,i,.,.,.
O=C(O)C(Cc1ccccc1)N1C(=O)c2ccccc2C1=O (centres undefined),i,-2.6,i,i,-10,i,.,.,.
COc1ccc(CNCc2ccc(OC)c3ccccc23)cc1,i,-14*,i,i,0,i,i,i,8.1%*
CCC(C)NCCOCCOc1ccccc1-c1ccccc1 (centres undefined),i,-6.2*,i,i,-14,i,i,i,35%*
Cc1ccc(Nc2cc(C)nc3c(C)cccc23)cc1,i,-8.7*,i,i,-6,i,i,i,61%*
S=C(NCC1CCCO1)N1CCN(c2nc(-c3ccc(Cl)cc3)cs2)CC1 (centres undefined),i,1.3,i,i,-8,i,i,i,i
CCOc1nc(C)cc(C)c1S(=O)(=O)c1cccc(Cl)c1,i,-8.2*,i,i,-3,i,i,i,36%*

# Source: PubChem
